ChEMBL document CHEMBL4325889, “Natural products hybrids: 3,5,4'-Trimethoxystilbene-5,6,7-trimethoxyflavone chimeric analogs as potential cytotoxic agents against diverse human cancer cells” (Eur J Med Chem, 2019)

How the values were obtained:
Type in all cases: functional
SN12C = assay: Growth inhibition of human SN12C cells at 10 uM after 48 hrs by SRB assay relative to control; settings: read-out: GI
Method in brief: (§1)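 Screened at the National Cancer Institute by the standard NCI protocol using the sulforhodamine B assay, which measures cellular protein. Single dose of 10 µM. Result is percent growth inhibition; values above 100% mean cell number fell below the initial population. Values are the average of duplicates.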

CCRF-CEM = assay: Growth inhibition of human CCRF-CEM cells at 10 uM after 48 hrs by SRB assay relative to control; settings: read-out: GI; method in brief: as §1
RPMI-8226 = assay: Growth inhibition of human RPMI8226 cells at 10 uM after 48 hrs by SRB assay relative to control; settings: RPMI-8226, 48 h, read-out: GI; method in brief: as §1
786-0 = assay: Growth inhibition of human 786-0 cells at 10 uM after 48 hrs by SRB assay relative to control; settings: 786-0, 48 h, read-out: GI; method in brief: as §1
NCI-H322M = assay: Growth inhibition of human NCI-H322M cells at 10 uM after 48 hrs by SRB assay relative to control; settings: read-out: GI; method in brief: as §1
UO-31 = assay: Growth inhibition of human UO31 cells at 10 uM after 48 hrs by SRB assay relative to control; settings: UO-31, 48 h, read-out: GI
Method in brief: (§2)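 NCI screen against its human cancer cell line panel by the standard NCI protocol, SRB protein stain. Single dose of 10 μM. Percent growth inhibition versus control; values above 100% mean the cell population fell below the starting number. Each value is the mean of duplicates.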

Malme-3M = assay: Growth inhibition of human MALME-3M cells at 10 uM after 48 hrs by SRB assay relative to control; settings: read-out: GI; method in brief: as §1
SNB-75 = assay: Growth inhibition of human SNB75 cells at 10 uM after 48 hrs by SRB assay relative to control; settings: SNB-75, 48 h, read-out: GI; method in brief: as §2
LOX IMVI = assay: Growth inhibition of human LOXIMVI cells at 10 uM after 48 hrs by SRB assay relative to control; settings: read-out: GI; method in brief: as §1
MCF7 = assay: Growth inhibition of human MCF7 cells at 10 uM after 48 hrs by SRB assay relative to control; settings: MCF7, 48 h, read-out: GI; method in brief: as §1
NCI-H23 = assay: Growth inhibition of human NCI-H23 cells at 10 uM after 48 hrs by SRB assay relative to control; settings: NCI-H23, 48 h, read-out: GI; method in brief: as §1
NCI-H522 = assay: Growth inhibition of human NCI-H522 cells at 10 uM after 48 hrs by SRB assay relative to control; settings: NCI-H522, 48 h, read-out: GI; method in brief: as §1
COLO 205 = assay: Growth inhibition of human COLO205 cells at 10 uM after 48 hrs by SRB assay relative to control; settings: COLO 205, 48 h, read-out: GI; method in brief: as §1
TK-10 = assay: Growth inhibition of human TK10 cells at 10 uM after 48 hrs by SRB assay relative to control; settings: TK-10, 48 h, read-out: GI; method in brief: as §2
BT-549 = assay: Growth inhibition of human BT549 cells at 10 uM after 48 hrs by SRB assay relative to control; settings: BT-549, 48 h, read-out: GI; method in brief: as §1
NCI-H226 = assay: Growth inhibition of human NCI-H226 cells at 10 uM after 48 hrs by SRB assay relative to control; settings: NCI-H226, 48 h, read-out: GI; method in brief: as §1
HL-60(TB) = assay: Growth inhibition of human HL-60(TB) cells at 10 uM after 48 hrs by SRB assay relative to control; settings: HL-60, 48 h, read-out: GI
Method in brief: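 Run at NCI under its standard single-dose protocol against a leukemia cell panel. Cells were exposed to 10 µM; growth was read by sulforhodamine B staining of cellular protein and expressed as % growth inhibition versus untreated control. Values above 100% mean the cell population fell below the starting count (cytocidal). Each value is the average of duplicates.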

SK-MEL-28 = assay: Growth inhibition of human SK-MEL-28 cells at 10 uM after 48 hrs by SRB assay relative to control; settings: SK-MEL-28, 48 h, read-out: GI; method in brief: as §1
HOP-62 = assay: Growth inhibition of human HOP62 cells at 10 uM after 48 hrs by SRB assay relative to control; settings: HOP-62, 48 h, read-out: GI; method in brief: as §1
DU-145 = assay: Growth inhibition of human DU145 cells at 10 uM after 48 hrs by SRB assay relative to control; settings: DU-145, 48 h, read-out: GI; method in brief: as §1
A549 = assay: Growth inhibition of human A549 cells at 10 uM after 48 hrs by SRB assay relative to control; settings: A549, 48 h, read-out: GI; method in brief: as §1
SF-539 = assay: Growth inhibition of human SF539 cells at 10 uM after 48 hrs by SRB assay relative to control; settings: SF-539, 48 h, read-out: GI; method in brief: as §1
MOLT-4 = assay: Growth inhibition of human MOLT4 cells at 10 uM after 48 hrs by SRB assay relative to control; settings: MOLT-4, 48 h, read-out: GI; method in brief: as §1
NCI-H460 = assay: Growth inhibition of human NCI-H460 cells at 10 uM after 48 hrs by SRB assay relative to control; settings: NCI-H460, 48 h, read-out: GI; method in brief: as §1
Hs-578T = assay: Growth inhibition of human Hs 578T cells at 10 uM after 48 hrs by SRB assay relative to control; settings: read-out: GI; method in brief: as §1
UACC-257 = assay: Growth inhibition of human UACC257 cells at 10 uM after 48 hrs by SRB assay relative to control; settings: UACC-257, 48 h, read-out: GI; method in brief: as §2
OVCAR-4 = assay: Growth inhibition of human OVCAR4 cells at 10 uM after 48 hrs by SRB assay relative to control; settings: OVCAR-4, 48 h, read-out: GI; method in brief: as §1
NCI/ADR-RES = assay: Growth inhibition of human NCI/ADR-RES cells at 10 uM after 48 hrs by SRB assay relative to control; settings: read-out: GI; method in brief: as §1
RXF 393 = assay: Growth inhibition of human RXF393 cells at 10 uM after 48 hrs by SRB assay relative to control; settings: RXF 393, 48 h, read-out: GI; method in brief: as §1
SF-295 = assay: Growth inhibition of human SF295 cells at 10 uM after 48 hrs by SRB assay relative to control; settings: SF-295, 48 h, read-out: GI; method in brief: as §1
MDA-MB-435 = assay: Growth inhibition of human MDA-MB-435 cells at 10 uM after 48 hrs by SRB assay relative to control; settings: MDA-MB-435, 48 h, read-out: GI; method in brief: as §1
HCC 2998 = assay: Growth inhibition of human HCC2998 cells at 10 uM after 48 hrs by SRB assay relative to control; settings: HCC 2998, 48 h, read-out: GI; method in brief: as §1
K562 = assay: Growth inhibition of human K562 cells at 10 uM after 48 hrs by SRB assay relative to control; settings: K562, 48 h, read-out: GI; method in brief: as §1
PC-3 = assay: Growth inhibition of human PC3 cells at 10 uM after 48 hrs by SRB assay relative to control; settings: PC-3, 48 h, read-out: GI; method in brief: as §1

**Q.** How did the inhibition of growth at 10 µM (SN12C) turn out when COc1ccc(C(=O)Nc2cccc(-c3cc(=O)c4c(OC)c(OC)c(OC)cc4o3)c2)cc1 was run?
**A.** 50%

**Q.** What about the inhibition of growth at 10 µM (CCRF-CEM) of the same compound?
**A.** 72.5%

**Q.** What about the inhibition of growth at 10 µM (RPMI-8226) of the same compound?
**A.** 81.2%

**Q.** What about the inhibition of growth at 10 µM (786-0) of the same compound?
**A.** 45%

**Q.** What about the inhibition of growth at 10 µM (NCI-H322M) of the same compound?
**A.** 44.9%

**Q.** And the inhibition of growth at 10 µM (UO-31)?
**A.** 73.5%

**Q.** And the inhibition of growth at 10 µM (Malme-3M)?
**A.** 46.6%

**Q.** What about the inhibition of growth at 10 µM (SNB-75) of the same compound?
**A.** 32.4%

**Q.** What about the inhibition of growth at 10 µM (LOX IMVI) of the same compound?
**A.** 58.1%

**Q.** And the inhibition of growth at 10 µM (MCF7)?
**A.** 33.5%

**Q.** And the inhibition of growth at 10 µM (NCI-H23)?
**A.** 42.5%

**Q.** What about the inhibition of growth at 10 µM (NCI-H522) of the same compound?
**A.** 55.5%

**Q.** And the inhibition of growth at 10 µM (COLO 205)?
**A.** 26.9%

**Q.** And the inhibition of growth at 10 µM (TK-10)?
**A.** 23.3%

**Q.** What about the inhibition of growth at 10 µM (BT-549) of the same compound?
**A.** 48.6%

**Q.** And the inhibition of growth at 10 µM (NCI-H226)?
**A.** 30.1%

**Q.** And the inhibition of growth at 10 µM (HL-60(TB))?
**A.** 55.2%

**Q.** And the inhibition of growth at 10 µM (SK-MEL-28)?
**A.** 31%

**Q.** And the inhibition of growth at 10 µM (HOP-62)?
**A.** 27.5%

**Q.** What about the inhibition of growth at 10 µM (DU-145) of the same compound?
**A.** 43.5%

**Q.** What about the inhibition of growth at 10 µM (A549) of the same compound?
**A.** 35.3%

**Q.** What about the inhibition of growth at 10 µM (SF-539) of the same compound?
**A.** 33.7%

**Q.** What about the inhibition of growth at 10 µM (MOLT-4) of the same compound?
**A.** 76.7%

**Q.** And the inhibition of growth at 10 µM (NCI-H460)?
**A.** 57.9%

**Q.** And the inhibition of growth at 10 µM (Hs-578T)?
**A.** 57.1%

**Q.** And the inhibition of growth at 10 µM (UACC-257)?
**A.** -4.69%

**Q.** And the inhibition of growth at 10 µM (OVCAR-4)?
**A.** 38%

**Q.** What about the inhibition of growth at 10 µM (NCI/ADR-RES) of the same compound?
**A.** 39.8%

**Q.** And the inhibition of growth at 10 µM (RXF 393)?
**A.** 46.4%

**Q.** What about the inhibition of growth at 10 µM (SF-295) of the same compound?
**A.** 40.4%

**Q.** And the inhibition of growth at 10 µM (MDA-MB-435)?
**A.** 30.4%

**Q.** And the inhibition of growth at 10 µM (HCC 2998)?
**A.** 29.7%

**Q.** What about the inhibition of growth at 10 µM (K562) of the same compound?
**A.** 79.4%

**Q.** And the inhibition of growth at 10 µM (PC-3)?
**A.** 68.1%

**Q.** What does the source list for COc1ccccc1NC(=O)c1cccc(-c2cc(=O)c3c(OC)c(OC)c(OC)cc3o2)c1?
**A.** inhibition of growth at 10 µM (SN12C): 34.6%; inhibition of growth at 10 µM (CCRF-CEM): 48.3%; inhibition of growth at 10 µM (RPMI-8226): 73.7%; inhibition of growth at 10 µM (786-0): 39.2%; inhibition of growth at 10 µM (NCI-H322M): 18.9%; inhibition of growth at 10 µM (UO-31): 69.6%; inhibition of growth at 10 µM (Malme-3M): 22.9%; inhibition of growth at 10 µM (SNB-75): 30.1%; inhibition of growth at 10 µM (LOX IMVI): 52.1%; inhibition of growth at 10 µM (MCF7): 28.4%; inhibition of growth at 10 µM (NCI-H23): 34%; inhibition of growth at 10 µM (NCI-H522): 56.5%; inhibition of growth at 10 µM (COLO 205): 14.8%; inhibition of growth at 10 µM (TK-10): 10.4%; inhibition of growth at 10 µM (BT-549): 44.9%; inhibition of growth at 10 µM (NCI-H226): 37.2%; inhibition of growth at 10 µM (HL-60(TB)): 10.1%; inhibition of growth at 10 µM (SK-MEL-28): 24.6%; inhibition of growth at 10 µM (HOP-62): 30.6%; inhibition of growth at 10 µM (DU-145): 29.6%; inhibition of growth at 10 µM (A549): 31.1%; inhibition of growth at 10 µM (SF-539): 30.5%; inhibition of growth at 10 µM (MOLT-4): 38.7%; inhibition of growth at 10 µM (NCI-H460): 41.1%; inhibition of growth at 10 µM (Hs-578T): 60%; inhibition of growth at 10 µM (UACC-257): -6.14%; inhibition of growth at 10 µM (OVCAR-4): 19.4%; inhibition of growth at 10 µM (NCI/ADR-RES): 46.7%; inhibition of growth at 10 µM (RXF 393): 29.3%; inhibition of growth at 10 µM (SF-295): 38.2%; inhibition of growth at 10 µM (MDA-MB-435): 22.4%; inhibition of growth at 10 µM (HCC 2998): 13.6%; inhibition of growth at 10 µM (K562): 51.2%; inhibition of growth at 10 µM (PC-3): 43.6%
